Measured values as given in ChEMBL document CHEMBL1153606, “Microwave assisted synthesis of new indophenazine 1,3,5-trisubstruted pyrazoline derivatives of benzofuran and their antimicrobial activity” (2009).
≈ marks a conversion by molar mass, not a printed value. Calls of active or inactive are those of the source. The rule behind the calls is not given here.

What was measured:
Candida albicans = assay: Antifungal activity against Candida albicans after 30 to 72 hrs by agar culture method; type: functional, organism-based
Method in brief: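 Agar well assay on C. albicans: compounds at a range of concentrations in DMF were loaded into 6 mm wells. Plates were incubated at 30 °C for 30–72 h. Inhibition zones were read in mm against standard drugs.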

Streptococcus pyogenes [1] = assay: Antibacterial activity against multidrug-resistant Streptococcus pyogenes after 20 hrs by cylinder and well method; type: functional
Method in brief: (§1)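 Agar diffusion assay: organisms grown overnight on 2% agar with 5% sheep blood under 10% CO2. Inocula were diluted in Ringer solution, treated in Todd–Hewitt medium and spread on agar plates. Drug spots were applied, with about 5 × 10^3 CFU/spot. Plates were held at 37 °C for 20 h. Inhibition zones were read in mm against standard drugs and vehicle.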

Streptococcus pyogenes [2] = assay: Antibacterial activity against multidrug-resistant Streptococcus pyogenes after 24 hrs by broth microdilution method; type: functional
Method in brief: (§2)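 MIC was determined in Mueller–Hinton broth.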

Staphylococcus aureus [3] = assay: Antibacterial activity against multidrug-resistant Staphylococcus aureus after 24 hrs by broth microdilution method; type: functional; method in brief: as §2
Staphylococcus aureus [4] = assay: Antibacterial activity against multidrug-resistant Staphylococcus aureus after 20 hrs by cylinder and well method; type: functional; method in brief: as §1
[5] = system: Salmonella enterica subsp. enterica; assay: Antibacterial activity against multidrug-resistant Salmonella typhi after 24 hrs by broth microdilution method; type: functional, Salmonella enterica subsp. enterica serovar Typhi; method in brief: as §2
[6] = system: Salmonella enterica subsp. enterica; assay: Antibacterial activity against multidrug-resistant Salmonella typhi after 20 hrs by cylinder and well method; type: functional, Salmonella enterica subsp. enterica serovar Typhi; method in brief: as §1
Streptococcus agalactiae [7] = assay: Antibacterial activity against multidrug-resistant Streptococcus agalactiae after 24 hrs by broth microdilution method; type: functional; method in brief: as §2
Streptococcus agalactiae [8] = assay: Antibacterial activity against multidrug-resistant Streptococcus agalactiae after 20 hrs by cylinder and well method; type: functional; method in brief: as §1
Streptococcus pneumoniae [9] = assay: Antibacterial activity against multidrug-resistant Streptococcus pneumoniae after 20 hrs by cylinder and well method; type: functional; method in brief: as §1
Streptococcus pneumoniae [10] = assay: Antibacterial activity against multidrug-resistant Streptococcus pneumoniae after 24 hrs by broth microdilution method; type: functional; method in brief: as §2
Pseudomonas aeruginosa [11] = assay: Antibacterial activity against multidrug-resistant Pseudomonas aeruginosa after 24 hrs by broth microdilution method; type: functional; method in brief: as §2
Pseudomonas aeruginosa [12] = assay: Antibacterial activity against multidrug-resistant Pseudomonas aeruginosa after 20 hrs by cylinder and well method; type: functional; method in brief: as §1
Escherichia coli [13] = assay: Antibacterial activity against multidrug-resistant Escherichia coli after 20 hrs by cylinder and well method; type: functional; method in brief: as §1
Escherichia coli [14] = assay: Antibacterial activity against multidrug-resistant Escherichia coli broth after 24 hrs by broth microdilution method; type: functional; method in brief: as §2

Compound	Activity (Candida albicans)	inhibition zone (IZ) (Streptococcus pyogenes [1])	MIC (Streptococcus pyogenes [2])	MIC (Staphylococcus aureus [3])	inhibition zone (IZ) (Staphylococcus aureus [4])	MIC [5]	inhibition zone (IZ) [6]	MIC (Streptococcus agalactiae [7])	inhibition zone (IZ) (Streptococcus agalactiae [8])	inhibition zone (IZ) (Streptococcus pneumoniae [9])	MIC (Streptococcus pneumoniae [10])	MIC (Pseudomonas aeruginosa [11])	inhibition zone (IZ) (Pseudomonas aeruginosa [12])	inhibition zone (IZ) (Escherichia coli [13])	MIC (Escherichia coli [14])
O=C(O)c1ccccc1C1CC(c2cc3ccccc3o2)=NN1C(=O)Cn1c2ccccc2c2nc3ccccc3nc21 (stereo not given)	inactive	10 mm	30.5 µg/mL (≈ 53.9 µM)	8.5 µg/mL (≈ 15 µM)	12 mm	15 µg/mL (≈ 26.5 µM)	8 mm	24 µg/mL (≈ 42.4 µM)	10 mm	12 mm	10.5 µg/mL (≈ 18.6 µM)	6.5 µg/mL (≈ 11.5 µM)	14 mm	11 mm	13 µg/mL (≈ 23 µM)
CN(C)c1ccc(C2CC(c3cc4ccccc4o3)=NN2C(=O)Cn2c3ccccc3c3nc4ccccc4nc32)cc1 (stereo not given)	inactive	9 mm	25.5 µg/mL (≈ 45.2 µM)	7 µg/mL (≈ 12.4 µM)	14 mm	9.5 µg/mL (≈ 16.8 µM)	10 mm	36.5 µg/mL (≈ 64.6 µM)	7 mm	13 mm	9 µg/mL (≈ 15.9 µM)	14 µg/mL (≈ 24.8 µM)	11 mm	10 mm	13.5 µg/mL (≈ 23.9 µM)
O=C(Cn1c2ccccc2c2nc3ccccc3nc21)N1N=C(c2cc3ccccc3o2)CC1c1cccc([N+](=O)[O-])c1 (stereo not given)	inactive	12 mm	28 µg/mL (≈ 49.4 µM)	12.5 µg/mL (≈ 22.1 µM)	9 mm	13 µg/mL (≈ 22.9 µM)	10 mm	26 µg/mL (≈ 45.9 µM)	12 mm	14 mm	8 µg/mL (≈ 14.1 µM)	5.5 µg/mL (≈ 9.71 µM)	16 mm	13 mm	10.5 µg/mL (≈ 18.5 µM)
O=C(Cn1c2ccccc2c2nc3ccccc3nc21)N1N=C(c2cc3ccccc3o2)CC1c1ccco1 (stereo not given)	inactive	8 mm	30 µg/mL (≈ 58.6 µM)	10.5 µg/mL (≈ 20.5 µM)	10 mm	16.5 µg/mL (≈ 32.3 µM)	9 mm	26.5 µg/mL (≈ 51.8 µM)	10 mm	14 mm	5.6 µg/mL (≈ 10.9 µM)	21 µg/mL (≈ 41.1 µM)	8 mm	10 mm	15 µg/mL (≈ 29.3 µM)
O=C(Cn1c2ccccc2c2nc3ccccc3nc21)N1N=C(c2cc3ccccc3o2)CC1c1ccc(Cl)cc1 (stereo not given)	inactive	14 mm	22 µg/mL (≈ 39.6 µM)	16.5 µg/mL (≈ 29.7 µM)	8 mm	16 µg/mL (≈ 28.8 µM)	10 mm	28 µg/mL (≈ 50.4 µM)	10 mm	15 mm	5.5 µg/mL (≈ 9.89 µM)	16.5 µg/mL (≈ 29.7 µM)	10 mm	7 mm	22.5 µg/mL (≈ 40.5 µM)
O=C(Cn1c2ccccc2c2nc3ccccc3nc21)N1N=C(c2cc3ccccc3o2)CC1c1ccccc1 (stereo not given)	inactive	12 mm	28.5 µg/mL (≈ 54.6 µM)	2.5 µg/mL (≈ 4.79 µM)	16 mm	17 µg/mL (≈ 32.6 µM)	8 mm	28.5 µg/mL (≈ 54.6 µM)	8 mm	20 mm	2 µg/mL (≈ 3.83 µM)	15.5 µg/mL (≈ 29.7 µM)	11 mm	14 mm	8 µg/mL (≈ 15.3 µM)
COc1ccc(C2CC(c3cc4ccccc4o3)=NN2C(=O)Cn2c3ccccc3c3nc4ccccc4nc32)cc1 (stereo not given)	inactive	14 mm	23.5 µg/mL (≈ 42.6 µM)	8 µg/mL (≈ 14.5 µM)	12 mm	12 µg/mL (≈ 21.8 µM)	11 mm	19 µg/mL (≈ 34.4 µM)	14 mm	16 mm	4.5 µg/mL (≈ 8.16 µM)	12.5 µg/mL (≈ 22.7 µM)	13 mm	17 mm	5 µg/mL (≈ 9.06 µM)
O=C(Cn1c2ccccc2c2nc3ccccc3nc21)N1N=C(c2cc3ccccc3o2)CC1c1ccccc1[N+](=O)[O-] (stereo not given)	inactive	10 mm	24 µg/mL (≈ 42.4 µM)	9.5 µg/mL (≈ 16.8 µM)	12 mm	14.5 µg/mL (≈ 25.6 µM)	10 mm	22 µg/mL (≈ 38.8 µM)	12 mm	13 mm	8.5 µg/mL (≈ 15 µM)	10.5 µg/mL (≈ 18.5 µM)	12 mm	16 mm	5.5 µg/mL (≈ 9.71 µM)
